Activity calls are given as the source filed them. The calls are words filed in the database; no cut-off is given here.
Experiments:
[1] = test system: OCI-AML-3; assay: (§1) Anticancer activity against human OCI-AML3 cells expressing mutant NPM1 assessed as apoptosis for 48 hrs by annexin-V and TO-PRO3 staining based flow cytometry; assay type: functional, cell-based
How it was run: (§2)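 OCI-AML3 cells (NPM1c+) in logarithmic growth, passaged 2–3 times weekly. Cells were exposed to the indicated compound concentrations for 48 hr, then stained with annexin V and TO-PRO 3. Percent apoptotic cells was read by flow cytometry. AP50 is the concentration at which 50% of cells undergo apoptosis.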

[2] = test system: A498; assay: Anticancer activity against human A498 cells after 48 hrs by sulforhodamine B assay; assay type: functional; details: A498, 48 h
How it was run: (§3)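 NCI-60 human tumour cell line panel. Compounds dissolved in DMSO/H2O and tested at five 10-fold dilutions (10⁻⁴ M to 10⁻⁸ M) for 48 hr. GI50 is the molar concentration giving 50% reduction in net cell growth relative to cell numbers on day 0.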

[3] = test system: ACHN; assay: Anticancer activity against human ACHN cells after 48 hrs by sulforhodamine B assay; assay type: functional; how it was run: as §3
[4] = test system: U-251; assay: Anticancer activity against human U251 cells after 48 hrs by sulforhodamine B assay; assay type: functional; details: U-251, 48 h
How it was run: (§4)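 NCI-60 panel protocol. Compounds were dissolved in DMSO/H2O and tested at five 10-fold concentrations (10⁻⁴ to 10⁻⁸ M) with 48 hr incubation. GI50 is the molar concentration giving a 50% reduction in net cell growth relative to cell numbers on day 0.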

[5] = test system: SR; assay: Anticancer activity against human SR cells after 48 hrs by sulforhodamine B assay; assay type: functional; how it was run: as §4
[6] = test system: CAKI-1; assay: Anticancer activity against human Caki1 cells after 48 hrs by sulforhodamine B assay; assay type: functional; details: CAKI-1, 48 h; how it was run: as §3
[7] = test system: SF-268; assay: Anticancer activity against human SF268 cells after 48 hrs by sulforhodamine B assay; assay type: functional; details: SF-268, 48 h; how it was run: as §3
[8] = test system: NCI-H226; assay: Anticancer activity against human NCI-H226 cells after 48 hrs by sulforhodamine B assay; assay type: functional; details: NCI-H226, 48 h; how it was run: as §3
[9] = test system: KM12; assay: Anticancer activity against human KM12 cells after 48 hrs by sulforhodamine B assay; assay type: functional; details: KM12, 48 h; how it was run: as §3
[10] = test system: Malme-3M; assay: Anticancer activity against human MALME-3M cells after 48 hrs by sulforhodamine B assay; assay type: functional; how it was run: as §3
[11] = test system: UO-31; assay: Anticancer activity against human UO31 cells after 48 hrs by sulforhodamine B assay; assay type: functional; details: UO-31, 48 h; how it was run: as §4
[12] = test system: NCI-H522; assay: Anticancer activity against human NCI-H522 cells after 48 hrs by sulforhodamine B assay; assay type: functional; details: NCI-H522, 48 h; how it was run: as §3
[13] = test system: MDA-MB-435; assay: Anticancer activity against human MDA-MB-435 cells after 48 hrs by sulforhodamine B assay; assay type: functional; details: MDA-MB-435, 48 h; how it was run: as §3
[14] = Anticancer activity against human HOP92 cells after 48 hrs by sulforhodamine B assay; assay type: functional; details: HOP-92, 48 h; how it was run: as §3
[15] = test system: HCT-15; assay: Anticancer activity against human HCT15 cells after 48 hrs by sulforhodamine B assay; assay type: functional; details: HCT-15, 48 h; how it was run: as §3
[16] = Anticancer activity against human RXF393 cells after 48 hrs by sulforhodamine B assay; assay type: functional; details: RXF 393, 48 h; how it was run: as §3
[17] = test system: DU-145; assay: Anticancer activity against human DU145 cells after 48 hrs by sulforhodamine B assay; assay type: functional; details: DU-145, 48 h; how it was run: as §3
[18] = test system: OVCAR-8; assay: Anticancer activity against human OVCAR8 cells after 48 hrs by sulforhodamine B assay; assay type: functional; details: OVCAR-8, 48 h; how it was run: as §3
[19] = test system: SK-OV-3; assay: Anticancer activity against human SKOV3 cells after 48 hrs by sulforhodamine B assay; assay type: functional; details: SK-OV-3, 48 h; how it was run: as §3
[20] = Anticancer activity against human RPMI8226 cells after 48 hrs by sulforhodamine B assay; assay type: functional; details: RPMI-8226, 48 h; how it was run: as §3
[21] = test system: SW-620; assay: Anticancer activity against human SW620 cells after 48 hrs by sulforhodamine B assay; assay type: functional; details: SW-620, 48 h; how it was run: as §4
[22] = test system: IGROV-1; assay: Anticancer activity against human IGROV1 cells after 48 hrs by sulforhodamine B assay; assay type: functional; details: IGROV-1, 48 h; how it was run: as §3
[23] = test system: UACC-257; assay: Anticancer activity against human UACC257 cells after 48 hrs by sulforhodamine B assay; assay type: functional; details: UACC-257, 48 h; how it was run: as §4
[24] = test system: NCI-H322M; assay: Anticancer activity against human NCI-H322M cells after 48 hrs by sulforhodamine B assay; assay type: functional; how it was run: as §3
[25] = Anticancer activity against human MOLT4 cells after 48 hrs by sulforhodamine B assay; assay type: functional; details: MOLT-4, 48 h; how it was run: as §3
[26] = Anticancer activity against human NCI-ADR-RES cells after 48 hrs by sulforhodamine B assay; assay type: functional; how it was run: as §3
[27] = test system: TK-10; assay: Anticancer activity against human TK10 cells after 48 hrs by sulforhodamine B assay; assay type: functional; details: TK-10, 48 h; how it was run: as §4
[28] = test system: SNB-75; assay: Anticancer activity against human SNB75 cells after 48 hrs by sulforhodamine B assay; assay type: functional; details: SNB-75, 48 h; how it was run: as §3
[29] = test system: A549; assay: Anticancer activity against human A549/ATCC cells after 48 hrs by sulforhodamine B assay; assay type: functional; details: A549, 48 h; how it was run: as §3
[30] = test system: NCI-H460; assay: Anticancer activity against human NCI-H460 cells after 48 hrs by sulforhodamine B assay; assay type: functional; details: NCI-H460, 48 h; how it was run: as §3
[31] = Anticancer activity against human SF539 cells after 48 hrs by sulforhodamine B assay; assay type: functional; details: SF-539, 48 h; how it was run: as §3
[32] = test system: OVCAR-5; assay: Anticancer activity against human OVCAR5 cells after 48 hrs by sulforhodamine B assay; assay type: functional; details: OVCAR-5, 48 h; how it was run: as §3
[33] = test system: HOP-62; assay: Anticancer activity against human HOP62 cells after 48 hrs by sulforhodamine B assay; assay type: functional; details: HOP-62, 48 h; how it was run: as §3
[34] = test system: SK-MEL-5; assay: Anticancer activity against human SK-MEL-5 cells after 48 hrs by sulforhodamine B assay; assay type: functional; details: SK-MEL-5, 48 h; how it was run: as §3
[35] = test system: BT-549; assay: Anticancer activity against human BT549 cells after 48 hrs by sulforhodamine B assay; assay type: functional; details: BT-549, 48 h; how it was run: as §3
[36] = test system: SK-MEL-2; assay: Anticancer activity against human SK-MEL-2 cells after 48 hrs by sulforhodamine B assay; assay type: functional; details: SK-MEL-2, 48 h; how it was run: as §3
[37] = test system: SN12C; assay: Anticancer activity against human SN12C cells after 48 hrs by sulforhodamine B assay; assay type: functional; how it was run: as §3
[38] = test system: HL-60(TB); assay: Anticancer activity against human HL-60(TB) cells after 48 hrs by sulforhodamine B assay; assay type: functional; details: HL-60, 48 h; how it was run: as §3
[39] = test system: K562; assay: Anticancer activity against human K562 cells after 48 hrs by sulforhodamine B assay; assay type: functional; details: K562, 48 h; how it was run: as §3
[40] = test system: CCRF-CEM; assay: Anticancer activity against human CCRF-CEM cells after 48 hrs by sulforhodamine B assay; assay type: functional; how it was run: as §3
[41] = test system: HCT-116; assay: Anticancer activity against human HCT116 cells after 48 hrs by sulforhodamine B assay; assay type: functional; details: HCT-116, 48 h; how it was run: as §3
[42] = test system: MDA-MB-231; assay: Anticancer activity against human MDA-MB-231 cells after 48 hrs by sulforhodamine B assay; assay type: functional; details: MDA-MB-231, 48 h; how it was run: as §3
[43] = Anticancer activity against human COLO205 cells after 48 hrs by sulforhodamine B assay; assay type: functional; details: COLO 205, 48 h; how it was run: as §3
[44] = Anticancer activity against human HCC2998 cells after 48 hrs by sulforhodamine B assay; assay type: functional; details: HCC 2998, 48 h; how it was run: as §3
[45] = Anticancer activity against human SF295 cells after 48 hrs by sulforhodamine B assay; assay type: functional; details: SF-295, 48 h; how it was run: as §3
[46] = test system: MCF7; assay: Anticancer activity against human MCF7 cells after 48 hrs by sulforhodamine B assay; assay type: functional; details: MCF7, 48 h; how it was run: as §3
[47] = test system: T47D; assay: Anticancer activity against human T47D cells after 48 hrs by sulforhodamine B assay; assay type: functional; how it was run: as §4
[48] = test system: SNB-19; assay: Anticancer activity against human SNB19 cells after 48 hrs by sulforhodamine B assay; assay type: functional; details: SNB-19, 48 h; how it was run: as §3
[49] = test system: OVCAR-4; assay: Anticancer activity against human OVCAR4 cells after 48 hrs by sulforhodamine B assay; assay type: functional; details: OVCAR-4, 48 h; how it was run: as §3
[50] = test system: 786-0; assay: Anticancer activity against human 786-0 cells after 48 hrs by sulforhodamine B assay; assay type: functional; details: 786-0, 48 h; how it was run: as §3
[51] = Anticancer activity against human Hs 578T cells after 48 hrs by sulforhodamine B assay; assay type: functional; how it was run: as §3
[52] = test system: HT-29; assay: Anticancer activity against human HT-29 cells after 48 hrs by sulforhodamine B assay; assay type: functional; details: HT-29, 48 h; how it was run: as §3
[53] = test system: M14; assay: Anticancer activity against human M14 cells after 48 hrs by sulforhodamine B assay; assay type: functional; details: M14, 48 h; how it was run: as §3
[54] = Anticancer activity against human LOXIMVI cells after 48 hrs by sulforhodamine B assay; assay type: functional; details: LOX IMVI; how it was run: as §3
[55] = test system: MDA-MB-468; assay: Anticancer activity against human MDA-MB-468 cells after 48 hrs by sulforhodamine B assay; assay type: functional; details: MDA-MB-468, 48 h; how it was run: as §3
[56] = test system: SK-MEL-28; assay: Anticancer activity against human SK-MEL-28 cells after 48 hrs by sulforhodamine B assay; assay type: functional; details: SK-MEL-28, 48 h; how it was run: as §3
[57] = as §1; assay type: functional, cell-based; details: OCI-AML-3, 48 h; how it was run: as §2
[58] = test system: OVCAR-3; assay: Anticancer activity against human OVCAR3 cells after 48 hrs by sulforhodamine B assay; assay type: functional; details: OVCAR-3, 48 h; how it was run: as §3

Cc1c(C=C2C(=O)NC(=O)NC2=O)c2ccccc2n1Cc1ccc(C#N)cc1
Activity [1]: inactive

Cc1c(C=C2C(=O)NC(=S)NC2=O)c2ccccc2n1Cc1ccccc1
GI50 [2]: 1560 nM | GI50 [3]: 1370 nM | GI50 [4]: 1160 nM | GI50 [5]: 340 nM | GI50 [6]: 1570 nM | GI50 [7]: 1260 nM | GI50 [8]: 1880 nM | GI50 [9]: 950 nM | GI50 [10]: 2310 nM | GI50 [11]: 880 nM | GI50 [12]: 1850 nM | GI50 [13]: 1150 nM | GI50 [14]: 400 nM | GI50 [15]: 1300 nM | GI50 [16]: 1230 nM | GI50 [17]: 1310 nM | GI50 [18]: 1130 nM | GI50 [19]: 1890 nM | GI50 [20]: 350 nM | GI50 [21]: 1240 nM | GI50 [22]: 970 nM | GI50 [23]: 1410 nM | GI50 [24]: 1630 nM | GI50 [25]: 1710 nM | GI50 [26]: 1890 nM | GI50 [27]: 1470 nM | GI50 [28]: 1510 nM | GI50 [29]: 1850 nM | GI50 [30]: 980 nM | GI50 [31]: 1140 nM | GI50 [32]: 1750 nM | GI50 [33]: 1090 nM | GI50 [34]: 1370 nM | GI50 [35]: 1600 nM | GI50 [36]: 2080 nM | GI50 [37]: 1150 nM | GI50 [38]: 290 nM | GI50 [39]: 1260 nM | GI50 [40]: 590 nM | GI50 [41]: 890 nM | GI50 [42]: 1340 nM | GI50 [43]: 1330 nM | GI50 [44]: 1180 nM | GI50 [45]: 930 nM | GI50 [46]: 700 nM | GI50 [47]: 1900 nM | GI50 [48]: 1310 nM | GI50 [49]: 1240 nM | GI50 [50]: 1580 nM | GI50 [51]: 510 nM | GI50 [52]: 1370 nM | GI50 [53]: 1400 nM | GI50 [54]: 530 nM | GI50 [55]: 510 nM | GI50 [56]: 1660 nM | AC50 [57]: 3310 nM | GI50 [58]: 1180 nM
